# Reference: ChEMBL document CHEMBL3232844, “Synthesis and structure activity relationships of schweinfurthin indoles” (2014)
# Columns and labels:
# Format in all cases: functional
# [1] = system: HCC 2998; assay: Cytotoxicity against human HCC2998 cells
# Summary of the method: (§1)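 Tested in a 60-cell-line human tumor panel screen; the read-out is growth inhibition, reported as GI50 for each cell line.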
# [2] = system: CCRF-CEM; assay: Cytotoxicity against human CCRF-CEM cells
# [3] = system: SNB-19; assay: Cytotoxicity against human SNB19 cells; summary of the method: as §1
# [4] = Cytotoxicity against human OVCAR3 cells; summary of the method: as §1
# [5] = system: KM12; assay: Cytotoxicity against human KM12 cells; summary of the method: as §1
# [6] = system: U-251; assay: Cytotoxicity against human U251 cells
# Summary of the method: (§2)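 Cell line run as part of the 60-cell-line screening panel; growth inhibition was reported as a GI50 for each line.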
# [7] = system: MDA-MB-231; assay: Cytotoxicity against human MDA-MB-231 cells; summary of the method: as §1
# [8] = system: RXF 393; assay: Cytotoxicity against human RXF393 cells; summary of the method: as §1
# [9] = Cytotoxicity against human OVCAR4 cells; summary of the method: as §1
# [10] = system: SF-539; assay: Cytotoxicity against human SF539 cells; summary of the method: as §1
# [11] = system: ACHN; assay: Cytotoxicity against human ACHN cells; summary of the method: as §1
# [12] = Cytotoxicity against human HCT15 cells; summary of the method: as §1
# [13] = system: HOP-62; assay: Cytotoxicity against human HOP62 cells; summary of the method: as §1
# [14] = system: BT-549; assay: Cytotoxicity against human BT549 cells; summary of the method: as §1
# [15] = Cytotoxicity against human NCI-ADR-RES cells; summary of the method: as §1
# [16] = system: K562; assay: Cytotoxicity against human K562 cells; summary of the method: as §1
# [17] = Cytotoxicity against human OVCAR5 cells; summary of the method: as §1
# [18] = system: CAKI-1; assay: Cytotoxicity against human Caki1 cells; summary of the method: as §1
# [19] = system: SF-295; assay: Cytotoxicity against human SF295 cells; summary of the method: as §1
# [20] = system: LOX IMVI; assay: Cytotoxicity against human LOXIMVI cells; summary of the method: as §1
# [21] = Cytotoxicity against human UACC257 cells; summary of the method: as §2
# [22] = system: COLO 205; assay: Cytotoxicity against human COLO205 cells; summary of the method: as §1
# [23] = system: HT-29; assay: Cytotoxicity against human HT-29 cells; summary of the method: as §1
# [24] = Cytotoxicity against human OVCAR8 cells; summary of the method: as §1
# [25] = system: NCI-H460; assay: Cytotoxicity against human NCI-H460 cells; summary of the method: as §1
# [26] = system: T47D; assay: Cytotoxicity against human T47D cells; summary of the method: as §2
# [27] = system: A498; assay: Cytotoxicity against human A498 cells; summary of the method: as §1
# [28] = system: M14; assay: Cytotoxicity against human M14 cells; summary of the method: as §1
# [29] = system: SK-MEL-5; assay: Cytotoxicity against human SK-MEL-5 cells; summary of the method: as §1
# [30] = Cytotoxicity against human UACC62 cells; summary of the method: as §2
# [31] = Cytotoxicity against human EKVX cells; summary of the method: as §1
# [32] = system: SNB-75; assay: Cytotoxicity against human SNB75 cells; summary of the method: as §2
# [33] = system: MOLT-4; assay: Cytotoxicity against human MOLT4 cells; summary of the method: as §1
# [34] = system: SK-MEL-2; assay: Cytotoxicity against human SK-MEL-2 cells; summary of the method: as §1
# [35] = system: NCI-H23; assay: Cytotoxicity against human NCI-H23 cells; summary of the method: as §1
# [36] = system: NCI-H322M; assay: Cytotoxicity against human NCI-H322M cells; summary of the method: as §1
# [37] = system: TK-10; assay: Cytotoxicity against human TK10 cells; summary of the method: as §2
# [38] = system: NCI-H226; assay: Cytotoxicity against human NCI-H226 cells; summary of the method: as §1
# [39] = system: DU-145; assay: Cytotoxicity against human DU145 cells; summary of the method: as §1
# [40] = system: MDA-MB-468; assay: Cytotoxicity against human MDA-MB-468 cells; summary of the method: as §1
# [41] = system: A549; assay: Cytotoxicity against human A549 cells; summary of the method: as §1
# [42] = system: SK-OV-3; assay: Cytotoxicity against human SKOV3 cells; summary of the method: as §1
# [43] = Cytotoxicity against human UO31 cells; summary of the method: as §2
# [44] = system: MCF7; assay: Cytotoxicity against human MCF7 cells; summary of the method: as §1
# [45] = read-out: pLC50 (the source's name) (converted)
smiles,measurement,setting,value
COc1cc(/C=C/c2cc(OC)c3cc[nH]c3c2)cc2c1O[C@]1(C)CC[C@@H](O)C(C)(C)[C@H]1C2,GI50,[1],2.24 µM
same,CC50,[1]; [45],49 µM
same,TGI,[1]; read-out: pTGI (converted),11.2 µM
same,GI50,[2],0.151 µM
same,CC50,[2]; [45],> 100 µM
same,GI50,[3],0.676 µM
same,CC50,[3]; [45],> 100 µM
same,TGI,[3]; read-out: pTGI (converted),7.08 µM
same,GI50,[4]; OVCAR-3,1.2 µM
same,CC50,"[4]; OVCAR-3, read-out: pLC50 (the source's name) (converted)",10 µM
same,TGI,"[4]; OVCAR-3, read-out: pTGI (converted)",3.16 µM
same,GI50,[5],0.191 µM
same,CC50,[5]; [45],3.63 µM
same,TGI,[5]; read-out: pTGI (converted),0.468 µM
same,GI50,[6],0.331 µM
same,CC50,[6]; [45],31.6 µM
same,TGI,[6]; read-out: pTGI (converted),3.63 µM
same,GI50,[7],0.851 µM
same,LC50,[7],> 100 µM
same,TGI,[7]; read-out: pTGI (converted),4.57 µM
same,GI50,[8],0.024 µM
same,LC50,[8],0.316 µM
same,TGI,[8]; read-out: pTGI (converted),0.0603 µM
same,GI50,[9]; OVCAR-4,0.871 µM
same,CC50,"[9]; OVCAR-4, read-out: pLC50 (the source's name) (converted)",> 100 µM
same,TGI,"[9]; OVCAR-4, read-out: pTGI (converted)",26.9 µM
same,GI50,[10],0.141 µM
same,CC50,[10]; [45],3.09 µM
same,TGI,[10]; read-out: pTGI (converted),0.468 µM
same,GI50,[11],0.575 µM
same,LC50 (concentration killing 50% of cells),[11],> 100 µM
same,TGI,[11]; read-out: pTGI (converted),6.92 µM
same,GI50,[12]; HCT-15,0.398 µM
same,CC50,"[12]; HCT-15, read-out: pLC50 (the source's name) (converted)",> 100 µM
same,TGI,"[12]; HCT-15, read-out: pTGI (converted)",7.94 µM
same,GI50,[13],0.501 µM
same,CC50,[13]; [45],9.55 µM
same,TGI,[13]; read-out: pTGI (converted),2.4 µM
same,GI50,[14],0.229 µM
same,CC50,[14]; [45],> 100 µM
same,TGI,[14]; read-out: pTGI (converted),3.09 µM
same,GI50,[15],2.09 µM
same,CC50,[15]; [45],> 100 µM
same,TGI,[15]; read-out: pTGI (converted),20 µM
same,GI50,[16],0.324 µM
same,CC50,[16]; [45],> 100 µM
same,TGI,[16]; read-out: pTGI (converted),1.38 µM
same,GI50,[17]; OVCAR-5,1 µM
same,CC50,"[17]; OVCAR-5, read-out: pLC50 (the source's name) (converted)",> 100 µM
same,TGI,"[17]; OVCAR-5, read-out: pTGI (converted)",6.03 µM
same,GI50,[18],0.0794 µM
same,LC50,[18],0.851 µM
same,TGI,[18]; read-out: pTGI (converted),0.269 µM
same,GI50,[19]; read-out: GI50,0.055 µM
same,GI50,[19]; read-out: pGI50 (converted),0.055 µM
same,CC50,[19]; [45],0.794 µM
same,TGI,[19]; read-out: pTGI (converted),0.224 µM
same,GI50,[20],0.389 µM
same,CC50,[20]; [45],4.47 µM
same,TGI,[20]; read-out: pTGI (converted),1.48 µM
same,GI50,[21]; UACC-257,0.295 µM
same,TGI,"[21]; UACC-257, read-out: pTGI (converted)",0.759 µM
same,GI50,[22],0.219 µM
same,CC50,[22]; [45],0.891 µM
same,TGI,[22]; read-out: pTGI (converted),0.447 µM
same,GI50,[23],0.288 µM
same,CC50,[23]; [45],> 100 µM
same,TGI,[23]; read-out: pTGI (converted),1.78 µM
same,GI50,[24]; OVCAR-8,3.63 µM
same,CC50,"[24]; OVCAR-8, read-out: pLC50 (the source's name) (converted)",> 100 µM
same,TGI,"[24]; OVCAR-8, read-out: pTGI (converted)",25.1 µM
same,GI50,[25],0.38 µM
same,CC50,[25]; [45],37.2 µM
same,TGI,[25]; read-out: pTGI (converted),2.29 µM
same,GI50,[26],2.82 µM
same,CC50,[26]; [45],> 100 µM
same,TGI,[26]; read-out: pTGI (converted),50.1 µM
same,GI50,[27],0.245 µM
same,TGI,[27]; read-out: pTGI (converted),0.813 µM
same,GI50,[28],0.174 µM
same,CC50,[28]; [45],0.741 µM
same,TGI,[28]; read-out: pTGI (converted),0.355 µM
same,GI50,[29],0.178 µM
same,CC50,[29]; [45],0.708 µM
same,TGI,[29]; read-out: pTGI (converted),0.355 µM
same,GI50,[30]; UACC-62,0.162 µM
same,CC50,"[30]; UACC-62, read-out: pLC50 (the source's name) (converted)",0.955 µM
same,TGI,"[30]; UACC-62, read-out: pTGI (converted)",0.398 µM
same,GI50,[31],0.537 µM
same,CC50,[31]; [45],> 100 µM
same,TGI,[31]; read-out: pTGI (converted),6.03 µM
same,GI50,[32],0.0933 µM
same,TGI,[32]; read-out: pTGI (converted),0.468 µM
same,GI50,[33],0.0912 µM
same,CC50,[33]; [45],> 100 µM
same,TGI,[33]; read-out: pTGI (converted),0.49 µM
same,GI50,[34],0.309 µM
same,CC50,[34]; [45],> 100 µM
same,TGI,[34]; read-out: pTGI (converted),1.74 µM
same,GI50,[35],0.692 µM
same,CC50,[35]; [45],> 100 µM
same,TGI,[35]; read-out: pTGI (converted),3.39 µM
same,GI50,[36],3.55 µM
same,CC50,[36]; [45],> 100 µM
same,TGI,[36]; read-out: pTGI (converted),37.2 µM
same,GI50,[37],1.55 µM
same,LC50,[37],> 100 µM
same,TGI,[37]; read-out: pTGI (converted),11 µM
same,GI50,[38],1.74 µM
same,CC50,[38]; [45],58.9 µM
same,TGI,[38]; read-out: pTGI (converted),7.08 µM
same,GI50,[39],1.07 µM
same,LC50 (50% lethal concentration),[39],> 100 µM
same,TGI,[39]; read-out: pTGI (converted),4.37 µM
same,GI50,[40],0.631 µM
same,LC50,[40],> 100 µM
same,TGI,[40]; read-out: pTGI (converted),4.47 µM
same,GI50,[41],0.871 µM
same,CC50,[41]; [45],> 100 µM
same,TGI,[41]; read-out: pTGI (converted),17.8 µM
same,GI50,[42],0.339 µM
same,TGI,[42]; read-out: pTGI (converted),1.29 µM
same,GI50,[43]; UO-31,0.186 µM
same,LC50,[43]; UO-31,> 100 µM
same,TGI,"[43]; UO-31, read-out: pTGI (converted)",0.977 µM
same,GI50,[44],0.389 µM
same,LC50,[44],> 100 µM
same,TGI,[44]; read-out: pTGI (converted),2 µM
